Active and inactive are the calls of the source. The calls are words filed in the database; no cut-off is given here.
Experiments:
[1] = Drug uptake in spleen tumor of F1 mouse implanted with mouse S37 cells assessed as normalized fluorescence at 2.5 mg/kg, iv measured after 24 hrs post injection in presence of He-Ne laser radiation by local fluorescence spectroscopic analysis; assay type: ADME, organism-based; details: in vivo
Procedure, shortened: (§1)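 Single iv dose of 2.5 mg/kg given to F1 mice bearing S37 sarcoma. Skin, muscle, liver, kidney, spleen and tumor taken from three animals each at 0.25, 0.5, 2, 4 and 24 h and read ex vivo by contact local fluorescence spectroscopy. He–Ne 632.8 nm excitation; 640–900 nm integral normalized to backscattered laser signal (FN).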

[2] = Phototoxicity against mouse S37 cells implanted in F1 mouse assessed as tumor growth inhibition at 5 mg/kg, iv preincubated for 15 mins with subsequent 150 J/cm2 irradiation measured on day 11 post irradiation relative to control; assay type: functional; details: S37, light or radiation study, read-out: TGI
Procedure, shortened: (§2)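 S37 sarcoma mice treated on day 7 of tumor growth with compound iv; tumors 140–160 mm3 beforehand, droperidol 0.25 mg ip as anesthetic. LED irradiation at 800 ± 21 nm, 100 mW/cm2, 150 J/cm2, given 15 or 30 min after dosing. Controls got iv 0.9% NaCl. Volume = d1×d2×d3×0.52; TGI = […]×100%.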

[3] = Phototoxicity against mouse S37 cells assessed as cell growth inhibition preincubated for 6 hrs with subsequent 10 J/cm2 irradiation followed by incubation in absence of compound for 24 hrs by MTT assay; assay type: functional; details: S37, light or radiation study
Procedure, shortened: (§3)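 S37 cells treated with 0.05–28 μM compound added 24 h after plating. After 0.25–6 h incubation, cells were irradiated with a halogen lamp through a KS-19 filter (720 nm) at 21.0 ± 1.0 mW/cm2, 10 J/cm2, with or without removing the compound. MTT read 24 h later; 50% growth inhibition taken as the value, mean of three tests.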

[4] = Phototoxicity against mouse S37 cells assessed as cell growth inhibition preincubated for 4 hrs with subsequent 10 J/cm2 irradiation followed by incubation in absence of compound for 24 hrs by MTT assay; assay type: functional; details: S37, light or radiation study; procedure, shortened: as §3
[5] = Drug uptake in skin tumor of F1 mouse implanted with mouse S37 cells assessed as normalized fluorescence at 2.5 mg/kg, iv measured after 30 mins post injection in presence of He-Ne laser radiation by local fluorescence spectroscopic analysis; assay type: ADME, organism-based; details: in vivo, 0.5 h
Procedure, shortened: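 S37 sarcoma-bearing immunocompetent F1 mice (18−22 g) given PS 2.5 mg/kg iv. Animals sacrificed at 0.25, 0.5, 2, 4 and 24 h, with three animals per time point. Skin, tumor and organ samples were read ex vivo by contact local fluorescence spectroscopy under He−Ne 632.8 nm excitation. Integrated 640−900 nm emission was normalized to the backscattered laser signal to give FN.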

[6] = Drug uptake in kidney tumor of F1 mouse implanted with mouse S37 cells assessed as normalized fluorescence at 2.5 mg/kg, iv measured after 24 hrs post injection in presence of He-Ne laser radiation by local fluorescence spectroscopic analysis; assay type: ADME, organism-based; details: in vivo; procedure, shortened: as §1
[7] = Phototoxicity against mouse S37 cells implanted in F1 mouse assessed as tumor growth inhibition at 5 mg/kg, iv preincubated for 30 mins with subsequent 150 J/cm2 irradiation measured on day 8 post irradiation relative to control; assay type: functional; details: S37, light or radiation study, read-out: TGI; procedure, shortened: as §2
[8] = Phototoxicity against mouse S37 cells implanted in F1 mouse assessed as tumor growth inhibition at 5 mg/kg, iv preincubated for 30 mins with subsequent 150 J/cm2 irradiation measured on day 15 post irradiation relative to control; assay type: functional; details: S37, light or radiation study, read-out: TGI; procedure, shortened: as §2
[9] = Phototoxicity against rat Sarcoma M1 cells implanted in rat assessed as tumor volume at 2.5 mg/kg, ip administered as single dose on day 11 after inoculation followed by 300 J/cm2 irradiation after 2.5 to 3 hrs measured on day 1 post photodynamic therapy (reference value: 1.22 +/- 0.18 mm3); assay type: functional
Procedure, shortened: (§4)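 Rats with M1 sarcoma implanted subcutaneously in the left thigh were randomized on day 10, 25 per group. Single ip dose of 2.5 mg/kg on day 11; laser irradiation 2.5–3 h later at 810 nm, 0.51 W/cm2, 300 J/cm2, 10 min over a 1.5 cm field. Five rats sampled per time point for H&E histology, PCNA immunohistochemistry (1:200) and tumor volume. Untreated controls; Student's test, p < 0.05.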

[10] = Phototoxicity against rat Sarcoma M1 cells implanted in rat assessed as apoptotic index at 2.5 mg/kg, ip administered as single dose on day 11 after inoculation followed by 300 J/cm2 irradiation after 2.5 to 3 hrs measured on day 1 post photodynamic therapy (reference value: 0.29 +/- 0.02 %); assay type: functional; procedure, shortened: as §4
[11] = Phototoxicity against rat Sarcoma M1 cells implanted in rat assessed as tumor volume at 2.5 mg/kg, ip administered as single dose on day 11 after inoculation followed by 300 J/cm2 irradiation after 2.5 to 3 hrs measured on day 3 post photodynamic therapy (reference value: 1.6 +/- 0.3 mm3); assay type: functional; procedure, shortened: as §4
[12] = (§5) Phototoxicity against rat Sarcoma M1 cells implanted in rat assessed as volume of tumor parenchyma at 2.5 mg/kg, ip administered as single dose on day 11 after inoculation followed by 300 J/cm2 irradiation after 2.5 to 3 hrs measured on day 3 post photodynamic therapy by hematoxylin and eosin staining based assay (reference value: 70 +/- 4%); assay type: functional
Procedure, shortened: (§6)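 Rat M1 sarcoma was implanted subcutaneously in the left thigh, with randomisation on day 10. A single 2.5 mg/kg ip dose was given on day 11, then 810 nm laser (0.51 W/cm2, 300 J/cm2, 10 min) after 2.5−3 h. Tumours were sectioned on days 1, 3 and 12 after PDT (controls days 12, 14, 23), five animals per point. Parenchyma and necrotic zone volumes were estimated on hematoxylin and eosin staining.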

[13] = (§7) Phototoxicity against rat Sarcoma M1 cells implanted in rat assessed as volume of tumor necrotic zones at 2.5 mg/kg, ip administered as single dose on day 11 after inoculation followed by 300 J/cm2 irradiation after 2.5 to 3 hrs measured on day 3 post photodynamic therapy (reference value: 30 +/- 4%); assay type: functional; procedure, shortened: as §6
[14] = Phototoxicity against rat Sarcoma M1 cells implanted in rat assessed as mitotic index at 2.5 mg/kg, ip administered as single dose on day 11 after inoculation followed by 300 J/cm2 irradiation after 2.5 to 3 hrs measured on day 3 post photodynamic therapy (reference value: 1.84 +/- 0.04%); assay type: functional; procedure, shortened: as §4
[15] = as §5, with “day 12” for “day 3”, “value: 56” for “value: 70”, “+/- 3%)” for “+/- 4%)”; assay type: functional; procedure, shortened: as §6
[16] = as §7, with “of PCNA-positive cells in” for “of”, “tumor parenchyma” for “tumor necrotic zones”, “day 12” for “day 3”, “value: 72” for “value: 30”, “+/- 5%)” for “+/- 4%)”; assay type: functional; procedure, shortened: as §4
Sarcoma M1 [17] = assay: Phototoxicity against rat Sarcoma M1 cells implanted in rat assessed as damage to tumor nodes at 2.5 mg/kg, ip administered as single dose on day 11 post inoculation followed by 300 J/cm2 irradiation after 2.5 to 3 hrs measured on day 2 post photodynamic therapy by hematoxylin and eosin staining based assay; assay type: functional, organism-based
Sarcoma M1 [18] = assay: (§8) Phototoxicity against rat Sarcoma M1 cells implanted in rat assessed as deposition of fragments of proliferated tumor parenchyma at 2.5 mg/kg, ip administered as single dose on day 11 post inoculation followed by 300 J/cm2 irradiation after 2.5 to 3 hrs measured on day 2 post photodynamic therapy; assay type: functional, organism-based
Sarcoma M1 [19] = assay: as §8, with “as” for “as deposition of fragments of proliferated”, “vasculature disruption” for “parenchyma”, “therapy by CD31 dependent immunoimgaing” for “therapy”; assay type: functional, organism-based

## CCCO/N=C(\C)c1c(C)c2cc3nc(c4c5[nH]c(cc6nc(cc1[nH]2)[C@H](C)[C@H]6CC)c(C)c5C(=O)N(OCCC)C4=O)[C@@H](CCC(=O)OC)[C@@H]3C
[1]
  Drug uptake: Active
[2]
  inhibition in vivo at 5 mg/kg: 100%
[3]
  CC50: 110 nM

## CCCO/N=C(\C)c1c(C)c2cc3nc(c4c5[nH]c(cc6nc(cc1[nH]2)[C@@H](C)[C@@H]6CC)c(C)c5C(=O)N(OCCC)C4=O)[C@H](CCC(=O)NCCSSCCNC(=O)CC[C@@H]1c2nc(cc4[nH]c(cc5nc(cc6[nH]c7c2C(=O)N(OCCC)C(=O)c7c6C)[C@H](CC)[C@H]5C)c(/C(C)=N/OCCC)c4C)[C@H]1C)[C@H]3C
[4]
  CC50: 50 nM
[5]
  Flu intensity: 2.2 RU
[6]
  Drug uptake: Active
[7]
  inhibition in vivo at 5 mg/kg: 100%
[8]
  inhibition in vivo at 5 mg/kg: 100%
[9]
  Activity: 1.13 mm3
[10]
  Activity: 0.39%
[11]
  Activity: 0.59 mm3
[12]
  Activity: 23%
[13]
  Activity: 77%
[14]
  Activity: 1.84%
[15]
  Activity: 30%
[16]
  Activity: 39%
Sarcoma M1 [17]
  Activity: Active
Sarcoma M1 [18]
  Activity: Active
Sarcoma M1 [19]
  Activity: Active
